This is a sample that favours compounds with a hit; in the whole collection about 1.6% have one here.
ABCG2 block = ABCG2 efflux pump inhibitors, primary screen, multiplex with ABCB1, IgMXP3 cells, flow cytometry; 0.1% of 190,000 active; inhibition, % at 6.6 µM; Broad substrate specificity ATP-binding cassette transporter ABCG2 (Homo sapiens), Q9UNQ0; JC-1 efflux;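 active = inhibition above 80%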
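test system = two drug-resistant human cell lines, ABCG2 and ABCB1 | amount = 3 million cells/mL final, two lines in 1:1 ratio | reagent = JC-1 transporter substrate | doses = one concentration, 6.6 µM final | incubation = 10 min at 25 °C | signal = flow cytometric JC-1 green MFI at 530 nm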
NCF1 inh = p47phox/p22phox peptide binding inhibitors, primary screen, biochemical, uHTS, NADPH oxidase regulatory subunit. 0.53% of 220,000 active. fluorescence polarization, 2 h. Neutrophil cytosol factor 1 (Homo sapiens), P14598. inhibition, % at 24.7 µM. AID 1274, 2008;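 active = inhibition above about 30%, limit read from the data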
Target sequence (P14598 whole entry, looked up): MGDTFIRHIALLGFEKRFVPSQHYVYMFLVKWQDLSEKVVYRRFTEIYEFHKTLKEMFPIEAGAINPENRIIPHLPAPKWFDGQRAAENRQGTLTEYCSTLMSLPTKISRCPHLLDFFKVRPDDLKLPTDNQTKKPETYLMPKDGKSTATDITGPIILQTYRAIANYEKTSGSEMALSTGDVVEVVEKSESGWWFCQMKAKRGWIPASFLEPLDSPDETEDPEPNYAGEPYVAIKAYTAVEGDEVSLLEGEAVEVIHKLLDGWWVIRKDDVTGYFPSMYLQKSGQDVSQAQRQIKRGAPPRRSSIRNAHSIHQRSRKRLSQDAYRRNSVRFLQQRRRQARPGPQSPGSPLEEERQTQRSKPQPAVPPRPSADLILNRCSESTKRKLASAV
PHOSPHO1 block = PubChem AID 1565; Phosphoethanolamine/phosphocholine phosphatase (Homo sapiens), Q8TCT1; recombinant PHOSPHO1, absorbance phosphatase assay; inhibition, % at 13.3 µM; 1.1% of 290,000 active; in the data active = inhibition above about 60%
Target sequence (Q8TCT1 whole entry, looked up): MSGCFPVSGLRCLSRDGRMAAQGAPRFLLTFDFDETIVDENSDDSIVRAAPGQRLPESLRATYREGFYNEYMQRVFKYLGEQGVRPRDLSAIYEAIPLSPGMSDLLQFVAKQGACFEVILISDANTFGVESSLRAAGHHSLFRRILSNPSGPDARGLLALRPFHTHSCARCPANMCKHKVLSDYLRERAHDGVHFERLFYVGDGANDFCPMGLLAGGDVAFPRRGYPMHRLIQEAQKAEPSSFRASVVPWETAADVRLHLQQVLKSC
HSV augment = enhancers of HSV replication in host cells, fold increase, host cell viability. HSV replication augmentation in cells. maximum fold increase. 0.005% of 220,000 active; in the data active = maximum fold increase above about 1.5; tested in PC3 cells
ABCB1 block = ABCB1 efflux pump inhibitors, primary screen, cell-based, multiplex, flow cytometry, ABCG2 counter-screen; ATP-dependent translocase ABCB1 (Homo sapiens), P08183; CCRF-Adr cells, JC-1 efflux; inhibition, % at 6.6 µM; 0.067% of 190,000 active; AID 1326, 2008; in the data active = inhibition above about 40%;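 also: higher value means more JC-1 retained so stronger ABCB1 efflux block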
PKD1 inh = inhibitors of human PKD1 kinase, biochemical, fluorescence polarization. 0.056% of 200,000 active. AID 797, 2007. PKD1 kinase fluorescence polarization assay. inhibition, % (concentration not given with the values); in the data active = inhibition above about 50%
Of the large screens only hits and unclear results are named; the others gave an inactive call.

CCN(C(=O)Cn1cc(C(=O)C(=O)N2CCOCC2)c2ccccc21)c1ccccc1	PHOSPHO1 block 73 (no result: ABCG2 block, NCF1 inh, HSV augment, ABCB1 block, PKD1 inh)
CCc1ccc(C(=O)CSc2ncn[nH]2)cc1	PHOSPHO1 block 88
CCOc1ccccc1N1CSC2=C(C#N)C(c3c(OC)ccc4ccccc34)CC(=O)N2C1 (stereo not drawn)	PHOSPHO1 block 91.5
Cc1cccc(NCc2ccc(O)c3ncccc23)c1C	none
COc1ccc(NC(=O)CSc2nc3ccccc3c3nc4ccccc4n23)cc1	none
COCCSc1nnc(NC(=O)C2CC(=O)N(CCc3ccc(F)cc3)C2)s1 (stereo not drawn)	none (no result: ABCG2 block, NCF1 inh, HSV augment, ABCB1 block, PKD1 inh)
Cc1[nH]c2ccc(-c3n[nH]c(=S)n3C)cc2c1C	PHOSPHO1 block 98.1
CCOc1ccc(OCC)c(NC(=O)CN2CCN(c3cccc(C)c3C)CC2)c1	ABCG2 block 95.0
N#C/C(C(=O)NCc1ccccc1)=C1/N=C(NC(=O)c2cccs2)c2ccccc21	HSV augment inconclusive
Cc1ccc(C)c(NS(=O)(=O)c2ccc(-c3ccc(=O)[nH]n3)o2)c1	PHOSPHO1 block 64.9 (no result: ABCG2 block, NCF1 inh, HSV augment, ABCB1 block, PKD1 inh)
COc1ccc(S(=O)(=O)N2CCC(NC(=O)Nc3ccc(C)cc3)CC2)cc1	PHOSPHO1 block 60.5
O=C(O)CCN1C(=O)/C(=C\c2ccc(-c3nc4ccccc4s3)o2)SC1=S	PHOSPHO1 block 94.5, HSV augment inconclusive
COc1cc(/C=C(/NC(=O)c2ccccc2)C(=O)N2CCN(C)CC2)c([N+](=O)[O-])cc1OC	NCF1 inh 36.4
N#CCCN(Cc1cccs1)C(=O)Nc1ccccc1	none (no result: ABCG2 block, ABCB1 block, PKD1 inh)
C=CCN(c1ccccc1)S(=O)(=O)c1cc2c(cc1C)NC(=O)CO2	none (no result: ABCG2 block, NCF1 inh, HSV augment, ABCB1 block, PKD1 inh)
COc1ccc(-n2ncc3c2CC(C)(C)CC3NC(=O)CCn2cncn2)cc1 (stereo not drawn)	PHOSPHO1 block 89.8 (no result: ABCG2 block, NCF1 inh, HSV augment, ABCB1 block, PKD1 inh)
C=CCOc1c(CNc2nccs2)cccc1OCC	NCF1 inh 36
CCOC(=O)C1=C(O)/C(=C\c2ccc(CNC(=O)C(=O)Nc3ccccc3)o2)N=C1C	PHOSPHO1 block 83
CCn1c(-c2cc(OC)c(OC)c(OC)c2)n[nH]c1=S	none
CCOC(=O)c1ccc2c(c1)nc(SC/C(O)=C(\C#N)c1nc3ccccc3[nH]1)n2CC	PHOSPHO1 block 88
COc1ccc(C(=O)OCC[N+]2(C)CCCCC2)cc1	none
CCOC(=O)c1c(-c2ccccc2)oc2cc(CN(C)C)c(O)c(CN(C)C)c12	none (no result: ABCG2 block, NCF1 inh, PHOSPHO1 block, HSV augment, ABCB1 block)
Clc1ccccc1-c1nnc2sc(-c3ccc(Br)o3)nn12	PHOSPHO1 block 80
CCN(CCNC(=O)CN(C)S(=O)(=O)c1cccc2nsnc12)c1ccccc1	PHOSPHO1 block 64
CCOc1cc(/C=N\n2nnnc2N)ccc1O	none (no result: ABCG2 block, NCF1 inh, HSV augment, ABCB1 block, PKD1 inh)
CC(C)(C)OC(=O)N1CCC[C@H]1C(=O)N/N=C/c1ccc2ncccc2c1	none (no result: ABCG2 block, ABCB1 block, PKD1 inh)
O=C(O)CCN1C(=O)/C(=C/c2cn(-c3ccccc3)nc2-c2cccs2)SC1=S	PHOSPHO1 block 78
COc1ccccc1C1CC(c2cccs2)=Nc2ccccc2S1 (stereo not drawn)	PHOSPHO1 block 94.5
CC1=NNC(=O)C1CCC(=O)N/N=C/c1c(Cl)cccc1Cl (stereo not drawn)	PHOSPHO1 block 64.7
COC(=O)Cn1c(O)c(N=NC(=O)CNC(=O)c2ccncc2)c2ccccc21	PHOSPHO1 block 64 (no result: ABCG2 block, NCF1 inh, HSV augment, ABCB1 block, PKD1 inh)
CCN(CC)C(=O)Cn1cc(C(=O)C(=O)N2CCN(c3ccccc3)CC2)c2ccccc21	none (no result: ABCG2 block, NCF1 inh, HSV augment, ABCB1 block, PKD1 inh)
c1ccc2c(c1)CCCN2Cc1nnnn1CC1CCCO1 (stereo not drawn)	none
c1ccc(Cc2nn3c(Cn4nnc5ccccc54)nnc3s2)cc1	PHOSPHO1 block 91.3 (no result: HSV augment)
O=C(N1CCOCC1)N1CCc2ccccc21	none (no result: ABCG2 block, NCF1 inh, HSV augment, ABCB1 block, PKD1 inh)
CC1CCN(C(c2ccc(N(C)C)cc2)c2nnnn2Cc2ccccc2)CC1 (stereo not drawn)	PHOSPHO1 block 69
CCN1CCN(C(c2ccccc2)c2nnnn2Cc2ccc3c(c2)OCO3)CC1 (stereo not drawn)	PHOSPHO1 block 61
Cc1ccc2cc(C3C(C#N)=C(N)Oc4c3ccc3cccnc43)c(=O)[nH]c2c1 (stereo not drawn)	none
COc1ccc(/C=N/n2cnnc2)cc1Br	none (no result: ABCG2 block, ABCB1 block, PKD1 inh)
CC(Oc1ccc2c(c1)oc(=O)c1ccccc12)C(=O)NCCCN1CCOCC1 (stereo not drawn)	none (no result: ABCG2 block, NCF1 inh, HSV augment, ABCB1 block, PKD1 inh)
CSc1ccc(CNc2ccccn2)cc1	PHOSPHO1 block 76.4
CC(C)c1cc(=O)n2[nH]c(SCc3ccc(Cl)cc3)nc2n1	none (no result: ABCG2 block, NCF1 inh, HSV augment, ABCB1 block, PKD1 inh)
Cc1ccc(S(=O)(=O)C(C#N)c2nc3ccccc3nc2N2CC(C)OC(C)C2)cc1C (stereo not drawn)	PHOSPHO1 block 78
O=C1CC(=O)N(Cc2ccco2)C(=O)N1	none (no result: HSV augment)
CCC(C)N(C)C1CCN(C(=S)Nc2cccc(SC)c2)CC1 (stereo not drawn)	none
O=C(Nc1ccccc1)c1nccn1Cc1ccc(F)cc1	none
COCCn1c(N)c(Sc2ccccc2[N+](=O)[O-])c(=O)[nH]c1=O	none (no result: ABCG2 block, ABCB1 block, PKD1 inh)
Clc1ccccc1-c1nnc2sc(CCc3ccccc3)nn12	PHOSPHO1 block 63
CCCCCC(=O)NNC1=NCC(Cc2cccc(Cl)c2)S1 (stereo not drawn)	none
O=C(CSc1ncn[nH]1)N1N=C2/C(=C/c3ccco3)CCCC2C1c1ccco1 (stereo not drawn)	PHOSPHO1 block 87
CNc1c([N+](=O)[O-])cnn1-c1ccc(C)cc1	none
C=CCCC(=O)NC1CC(C)(C)Cc2c1cnn2-c1ccc(OC)cc1 (stereo not drawn)	none (no result: ABCG2 block, NCF1 inh, HSV augment, ABCB1 block, PKD1 inh)
C/C(=N\NC(=O)c1ccc(NS(=O)(=O)c2cccs2)cc1)c1cccs1	none
CSCCC(C)N1CCC(Oc2ccc(C(=O)N3CCCC3)cc2)CC1 (stereo not drawn)	none (no result: ABCG2 block, NCF1 inh, HSV augment, ABCB1 block, PKD1 inh)
CC(C)(C)C(=O)Nc1ccc(Sc2ccc([N+](=O)[O-])cc2)cc1	none
Cc1ccc(C(=O)C2=C(O)C(=O)N(Cc3ccccc3)C2c2cccnc2)o1 (stereo not drawn)	NCF1 inh 55.4
CCOC(=O)C(C)On1c(-c2ccc(Cl)cc2)nc2ccc([N+](=O)[O-])cc21 (stereo not drawn)	PHOSPHO1 block 102
CCOc1ccccc1-c1n[nH]c(=S)o1	PHOSPHO1 block 99.7
OCC1(Cc2ccc(Cl)cc2)CCN(Cc2ccc(Oc3ncccn3)cc2)CC1	none
CCOc1ccc(/C=N/n2nnnc2N)cc1O	PHOSPHO1 block 62 (no result: ABCG2 block, ABCB1 block, PKD1 inh)
COc1ccc(N2CSC3=C(C#N)C(c4ccc(OC)c(OC)c4)CC(=O)N3C2)c(OC)c1 (stereo not drawn)	none
COc1ccc(-n2c(SCC(=O)Nc3ccc4c(c3)OCO4)nc3c(c2=O)SCC3)cc1	PHOSPHO1 block 61
Cc1ccn(Cc2n[nH]c(=S)n2Cc2ccccc2)n1	PHOSPHO1 block 78
CC(C)CNC(=S)NNC(=O)c1csc2c1CCC(C)C2 (stereo not drawn)	PHOSPHO1 block 84
CC(c1ccccc1)n1c(N2CCN(C)CC2)nc2c1c(=O)[nH]c(=O)n2C (stereo not drawn)	none (no result: ABCG2 block, NCF1 inh, HSV augment, ABCB1 block, PKD1 inh)
O=C(O)C1CSC(c2ccccc2Cl)N1C(=O)c1ccc(Cl)cc1 (stereo not drawn)	NCF1 inh 86.6
